Assay results taken from article PMC10586084 (Journal of Enzyme Inhibition and Medicinal Chemistry, 2023).

Columns and labels:
hCA XII = hCA XII (Homo sapiens, UniProt O43570); experiment: stopped-flow CO2 hydrase assay, hCA XII; type: biochemical
HD-MB03 cells = experiment: apoptosis assay; type: cell-based, human; conditions: 72 h; for apoptotic cells in combination with cis-Pt: 10 µM + cis-Pt 1.8 µM, HD-MB03, vs single treatments; for induction of apoptosis (apoptotic cells): 10 µM alone, HD-MB03
Outline: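 HD-MB03 medulloblastoma cells grown in RPMI 1640 with 10% FBS, 1% glutamine and 1% penicillin–streptomycin, kept at 2% O2/5% CO2. Seeded at 10 000 cells/well, treated after 24 h, exposed 72 h. Stained 15 min in the dark at room temperature with Annexin V–FITC (FL1, 525 nm/40) and PI (FL3, 620 nm/20). Whole population analysed by flow cytometry. Mean ± SE, three independent experiments.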

hCA I = hCA I (Homo sapiens, UniProt P00915); experiment: stopped-flow CO2 hydrase assay, hCA I; type: biochemical; conditions: stopped flow technique, mean from three assays
hCA I, sequence (P00915 whole entry): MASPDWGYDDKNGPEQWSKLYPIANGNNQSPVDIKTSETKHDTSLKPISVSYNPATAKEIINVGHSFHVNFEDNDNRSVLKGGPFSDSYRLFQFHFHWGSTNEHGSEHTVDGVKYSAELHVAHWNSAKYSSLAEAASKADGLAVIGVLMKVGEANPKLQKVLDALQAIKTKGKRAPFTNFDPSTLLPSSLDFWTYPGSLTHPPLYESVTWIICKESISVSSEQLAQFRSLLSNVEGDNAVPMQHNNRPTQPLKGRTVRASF

[1] = system: HD-MB03 and DAOY medulloblastoma cell lines; experiment: cell proliferation analysis; type: cell-based, human; conditions: compound 10 µM + cis-Pt 1.8 µM, 72 h, both MB cell lines
[2] = system: HuTuP108 GBM primary cells; experiment: apoptosis assay; type: cell-based, human; conditions: 72 h; for apoptotic cells in combination with TMZ: 10 µM + TMZ 500 µM, HuTuP108, vs single treatments; for induction of apoptosis: 10 µM alone, HuTuP108
Outline: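 Patient-derived primary glioblastoma cells on fibronectin-coated plates in DMEM/F12 with 10% BIT9500, 20 ng/mL bFGF and 20 ng/mL EGF, held at 2% O2/5% CO2. Seeded at 10 000 cells/well, dosed 24 h later for 72 h. Annexin V–FITC/PI staining for 15 min in the dark at room temperature, then flow cytometry (FL1 525 nm/40, FL3 620 nm/20) on the whole population. Mean ± SE of three independent experiments.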

hCA IV = hCA IV (Homo sapiens, UniProt P22748); experiment: stopped-flow CO2 hydrase assay, hCA IV; type: biochemical; conditions: stopped flow technique, mean from three assays
hCA IV, sequence (P22748 19-284 limits assumed): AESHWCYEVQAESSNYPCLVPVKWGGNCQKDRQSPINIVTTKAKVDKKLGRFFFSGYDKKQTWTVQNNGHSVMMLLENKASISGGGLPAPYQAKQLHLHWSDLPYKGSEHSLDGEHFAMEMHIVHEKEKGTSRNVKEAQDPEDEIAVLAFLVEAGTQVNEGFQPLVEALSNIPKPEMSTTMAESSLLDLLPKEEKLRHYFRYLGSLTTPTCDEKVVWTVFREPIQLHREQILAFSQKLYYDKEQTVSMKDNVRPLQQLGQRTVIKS

hCA II = hCA II (Homo sapiens, UniProt P00918); experiment: stopped-flow CO2 hydrase assay, hCA II; type: biochemical; conditions: stopped flow technique, mean from three assays
[3] = system: HuTuP192 primary glioblastoma cells; experiment: cell proliferation analysis; type: cell-based, human; conditions: compound 10 µM + TMZ 500 µM, 72 h, HuTuP192
[4] = cytotoxicity in resting peripheral blood lymphocytes; type: cell-based; conditions: human
hCA IX = hCA IX (Homo sapiens, UniProt Q16790); experiment: biochemical; type: biochemical
[5] = system: HuTuP108 primary glioblastoma cells; experiment: cell proliferation analysis; type: cell-based, human; conditions: compound 10 µM + TMZ 500 µM, 72 h

hCA XII, sequence (O43570 25-354): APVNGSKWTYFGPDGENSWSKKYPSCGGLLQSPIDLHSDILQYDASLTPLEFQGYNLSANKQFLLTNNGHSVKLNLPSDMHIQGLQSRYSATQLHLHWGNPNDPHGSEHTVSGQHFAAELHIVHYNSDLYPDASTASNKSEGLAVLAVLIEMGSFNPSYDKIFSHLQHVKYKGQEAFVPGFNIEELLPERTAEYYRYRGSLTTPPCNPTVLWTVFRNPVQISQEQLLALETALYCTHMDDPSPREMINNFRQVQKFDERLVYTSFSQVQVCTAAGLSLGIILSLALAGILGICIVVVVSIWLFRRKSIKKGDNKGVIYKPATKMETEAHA

Structure (SMILES)	Ki (hCA XII; KI hCA XII, stopped flow technique, mean from three assays)	Selectivity index I/XII (hCA XII; ratio KI hCA I / KI hCA XII)	Selectivity index II/XII (hCA XII; ratio KI hCA II / KI hCA XII)	Selectivity index IV/XII (hCA XII; ratio KI hCA IV / KI hCA XII)	apoptotic cells in combination with cis-Pt (HD-MB03 cells)	induction of apoptosis (apoptotic cells) (HD-MB03 cells)	Ki (hCA I)	effect of combination on efficacy of CDDP in reducing cell viability [1]	apoptotic cells in combination with TMZ [2]	induction of apoptosis [2]	Ki (hCA IV)	Ki (hCA II)	effect of combination on the effect of TMZ [3]	GI50 at 72 h [4]	Ki (hCA IX; KI hCA IX, stopped flow technique, mean from three assays)	Selectivity index I/IX (hCA IX; ratio KI hCA I / KI hCA IX)	Selectivity index II/IX (hCA IX; ratio KI hCA II / KI hCA IX)	Selectivity index IV/IX (hCA IX; ratio KI hCA IV / KI hCA IX)	effect of combination on the effect of TMZ [5]
NS(=O)(=O)c1ccc(Nc2nc3nccc(-c4c(F)ccc(F)c4F)n3n2)cc1 [Compound 1j, 4-((7-(2,3,6-Trifluorophenyl)-[1,2,4]triazolo[1,5-a]pyrimidin-2-yl)amino)benzenesulfonamide]	5.4 nM	91.9	2.6	123	significant increase in the percentage of apoptotic cells	about 25%	496 nM	significantly improved the efficacy of CDDP	significant increase in the percentage of apoptotic cells	ineffective	662 nM	13.9 nM	did not significantly improve the effect of TMZ	> 10000 nM	8.6 nM	57.7	1.6	77.0	did not significantly improve the effect of TMZ
NS(=O)(=O)c1ccc(NC(=O)Nc2ccc(F)cc2)cc1 [SLC-0111, reference compound]	–	–	–	–	did not cause any increase in cytotoxicity	did not significantly induce apoptosis	–	–	did not cause any increase in cytotoxicity	did not significantly induce apoptosis	–	–	–	> 10000 nM	–	–	–	–	–
